Test results published in ChEMBL document CHEMBL1155370, “Discovery and initial SAR of pyrimidin-4-yl-1H-imidazole derivatives with antiproliferative activity against melanoma cell lines” (Bioorg Med Chem Lett, 2010).
Calls of active or inactive are those of the source. The calls are words filed in the database; no cut-off is given here.

How the values were obtained:
Assay type in all cases: functional
[1] = Selectivity ratio of GI50 for human WM3629 cells to GI50 for human A375P cells
[2] = (§1) Growth inhibition of human WM3629 cells by MTT assay
In short: (§2)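 WM3629 cells kept in Tu2% medium. They were seeded at 5×10^3 cells/well, rested 24 h, then exposed to a 12-point three-fold serial dilution. GI50 was taken from an MTT reduction assay read at 590 nm.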

[3] = (§3) Growth inhibition of human A375P cells by MTT assay
In short: (§4)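 A375P cells grown in DMEM with 10% FBS and 1% penicillin/streptomycin at 37 °C in 5% CO2. Cells were detached with trypsin-EDTA, seeded at 5×10^3 cells/well and left 24 h. They were then treated with a 12-point three-fold serial dilution. Viability was read by MTT reduction assay as absorbance at 590 nm.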

A375P = assay: as §3; in short: as §4
WM3629 = assay: as §1; in short: as §2

GI50 (A375P) | Compound | RatioGI50 [1] | GI50 [2] | GI50 [3] | GI50 (WM3629)
 | Cc1cn(-c2cc(C(=O)Nc3cccc(-c4nccn4-c4ccnc(NC[C@H](C)O)n4)c3)cc(C(F)(F)F)c2)cn1 | 5 | 3.49 µM | 6.72 µM | 
 | C[C@H](O)CNc1nccc(-n2ccnc2-c2ccc(NC(=O)Nc3ccc(Cl)c(Cl)c3)cc2)n1 |  | 2.45 µM | 17.8 µM | 
 | C[C@H](O)CNc1nccc(-n2ccnc2-c2ccc(NC(=O)c3coc(-c4cc(C(F)(F)F)ccc4Cl)c3)cc2)n1 |  | > 100 µM | 2.23 µM | 
inactive | COc1ccc(-c2cc(C(=O)Nc3cccc(-c4nccn4-c4ccnc(NC[C@H](C)O)n4)c3)co2)cc1 | 5 | 22.3 µM |  | 
 | C[C@H](O)CNc1nccc(-n2ccnc2-c2cccc(NC(=O)Nc3cccc(C(F)(F)F)c3)c2)n1 | 5 | 7.86 µM | 19.2 µM | 
 | C[C@H](O)CNc1nccc(-n2ccnc2-c2ccc(NC(=O)Nc3ccc(Cl)c(C(F)(F)F)c3)cc2)n1 |  | 4.43 µM | 10.1 µM | 
 | C[C@H](O)CNc1nccc(-n2ccnc2-c2ccc(NC(=O)c3ccc(Cl)c(C(F)(F)F)c3)cc2)n1 |  | > 100 µM | 79.2 µM | 
 | C[C@H](O)CNc1nccc(-n2ccnc2C(=O)c2ccc(NC(=O)c3ccc(Cl)c(C(F)(F)F)c3)cc2)n1 |  | 1.37 µM | 2.51 µM | 
 | C[C@H](O)CNc1nccc(-n2ccnc2-c2cccc(NC(=O)Nc3ccc(Cl)c(Cl)c3)c2)n1 | 5 | 0.65 µM | 5.93 µM | 
 | C[C@H](O)CNc1nccc(-n2ccnc2-c2cccc(NC(=O)c3coc(-c4cc(C(F)(F)F)ccc4Cl)c3)c2)n1 | 5 |  |  | inactive
 | Cc1ccc2nc(NC(=O)Nc3cccc(-c4nccn4-c4ccnc(NC[C@H](C)O)n4)c3)sc2c1 | 5 | 4.54 µM | 19.4 µM | 
 | C[C@H](O)CNc1nccc(-n2ccnc2C(=O)c2ccc(NC(=O)Nc3ccc(Cl)c(C(F)(F)F)c3)cc2)n1 |  | 3.51 µM | 9.29 µM | 
 | C[C@H](O)CNc1nccc(-n2ccnc2-c2cccc(NC(=O)Nc3cccc(Cl)c3)c2)n1 | 5 | > 100 µM | 85.8 µM | 
 | CNC(=O)c1cc(Oc2ccc(NC(=O)Nc3ccc(Cl)c(C(F)(F)F)c3)cc2)ccn1 [SORAFENIB] |  | 0.78 µM | 5.58 µM | 
 | C[C@H](O)CNc1nccc(-n2ccnc2-c2ccc(NC(=O)Nc3cccc(C(F)(F)F)c3)cc2)n1 |  | 12.9 µM | 7.19 µM | 
